This passage reports MIC, Ratio and ED50 results from ChEMBL document CHEMBL1123986, “Oral absorption of cephalosporin antibiotics. 2. Expanded structure-activity relationships of 7-(arylacetamido)-3-substituted cephalosporins” (1988).

Converted amounts (≈) assume the structure as drawn.

One experiment relates to Salmonella typhi. Put plainly: Minimum inhibitory concentration against Salmonella typhi. Format: functional, Salmonella enterica subsp. enterica serovar Typhi. The conditions noted are these: Salmonella enterica.
A short description of experiment [1]: Ratio of ED50 value evaluated in Streptococcus pyogenes by po to sc administration. Format: functional. The essentials: (§1)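 Oral/subcutaneous effective-dose ratio. Both routes were dosed in random-sex ICR mice of 19–21 g at 1 and 5 h after an intraperitoneal challenge of 50–500 LD50 from a frozen organism pool. Each route used five 2-fold dilution levels with eight mice per level, and the po value was divided by the sc value.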

The nature of experiment [2]: Ratio of ED50 value evaluated in Staphylococcus aureus by po to sc administration. Format: functional. The essentials: as §1
The nature of experiment [3]: Ratio of ED50 value evaluated in Streptococcus pneumoniae by po to sc administration. Format: functional. The essentials:
as §1

For experiment [4], the system named is Mus musculus. Put plainly: Effective dose administered orally (po) to 19-21-g random sex ICR mice at 1 hr and 5 hr intervals after intraperitoneal administration of Streptococcus pneumoniae. Format: functional. The procedure, abridged: (§2)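 Mouse protection: random-sex ICR mice, 19–21 g, challenged intraperitoneally from a frozen organism pool giving 50–500 LD50 per challenge dose. Drug given sc or po at 1 and 5 h post-infection. Five 2-fold dilution levels per compound, eight mice per dilution.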

Experiment [5] relates to Mus musculus. Put plainly: Effective dose administered subcutaneously (sc) to 19-21-g random sex ICR mice at 1 hr and 5 hr intervals after intraperitoneal administration of Streptococcus pyogenes. Format: functional. The procedure, abridged: as §2
In experiment [6] the test system is Mus musculus. Put plainly: Effective dose administered subcutaneously (sc) to 19-21-g random sex ICR mice at 1 hr and 5 hr intervals after intraperitoneal administration of Streptococcus pneumoniae. Format: functional. The procedure, abridged:
as §2

Experiment [7] has as its system Streptococcus pyogenes. Put plainly: Minimum inhibitory concentration against Streptococcus pyogenes. Format: functional. The procedure, abridged:
(§3)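 Agar dilution MIC in μg/mL. […] Organisms not run are marked not tested.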

For experiment [8], the system named is Haemophilus influenzae. Put plainly: (§4) Minimum inhibitory concentration against Haemophilus influenzae. Format: functional. The essentials: as §3
The subject of another experiment is Klebsiella aerogenes. Put plainly: Minimum inhibitory concentration against Enterobacter aerogenes. Format: functional. The procedure, abridged:
as §3

Experiment [9] deals with Streptococcus pneumoniae. Put plainly: Minimum inhibitory concentration against Streptococcus pneumoniae. Format: functional. The essentials: as §3
Experiment [10] deals with Haemophilus influenzae. Described as §4. Format: functional. The essentials:
as §3
The source holds these as a separate data set.

For experiment [11], the system named is Mus musculus. Put plainly: Effective dose administered orally (po) to 19-21-g random sex ICR mice at 1 hr and 5 hr intervals after intraperitoneal Streptococcus pyogenes. Format: functional. The essentials:
as §2

Experiment [12] deals with Staphylococcus aureus. Put plainly: Efficacy against mouse infections caused by Staphylococcus aureus measured as Minimum inhibitory concentration.
Experiment [13] relates to Mus musculus. Put plainly: Effective dose administered subcutaneously (sc) to 19-21-g random sex ICR mice at 1 hr and 5 hr intervals after intraperitoneal administration of Staphylococcus aureus. Format: functional. The procedure, abridged:
as §2

The next experiment deals with Escherichia coli. Put plainly: Minimum inhibitory concentration against Escherichia coli. Format: functional. The essentials: as §3
In experiment [14] the test system is Staphylococcus aureus. Put plainly: Minimum inhibitory concentration against Staphylococcus aureus. Format: functional. The essentials:
as §3

Experiment [15] concerns Mus musculus. Put plainly: Effective dose administered orally (po) to 19-21-g random sex ICR mice at 1 hr and 5 hr intervals after intraperitoneal Staphylococcus aureus. Format: functional. The essentials:
as §2

The subject of experiment [16] is Streptococcus pneumoniae. Put plainly: Efficacy against mouse infections caused by S. Pneumoniae measured as Minimum inhibitory concentration.
Experiment [17] relates to Streptococcus pyogenes. Put plainly: Efficacy against mouse infections caused by Streptococcus pyogenes measured as Minimum inhibitory concentration.
Another experiment concerns Klebsiella pneumoniae. Put plainly: Minimum inhibitory concentration against Klebsiella pneumoniae. Format: functional. The essentials: as §3

Turning to `O=C(Cc1csc2ccccc12)N[C@@H]1C(=O)N2C(C(=O)O)=C(Cl)CS[C@H]12`, the MIC in the experiment on Salmonella typhi amounted to 128 µg/mL (≈ 313 µM). The Ratio was 1.4 in experiment [1], 2.4 in experiment [2] and 2.4 in [3].
With `O=C(Cc1csc2ccccc12)N[C@@H]1C(=O)N2C(C(=O)O)=CCS[C@H]12`, the ED50 in the experiment with Mus musculus [4] is >10 2mg kg-1; with Mus musculus [5], 8.2 2mg kg-1; in the experiment with Mus musculus [6], >10 2mg kg-1; with Mus musculus [11], >10 2mg kg-1; in the experiment on Mus musculus [13], 0.8 2mg kg-1; with Mus musculus [15], 2.9 2mg kg-1. Further, the MIC is 0.06 µg/mL (≈ 0.16 µM) against Streptococcus pyogenes [7]; 4 µg/mL (≈ 10.7 µM) with Haemophilus influenzae [8]; over 128 µg/mL in the experiment on Salmonella typhi; over 128 µg/mL in the experiment on Klebsiella aerogenes; 0.25 µg/mL (≈ 0.668 µM) with Streptococcus pneumoniae [9]; 0.5 µg/mL (≈ 1.34 µM) in the experiment with Haemophilus influenzae [10]. Also, the MIC in the experiment with Staphylococcus aureus [12] is 0.25 µg/mL (≈ 0.668 µM); with Escherichia coli, 64 µg/mL (≈ 171 µM); in the experiment on Staphylococcus aureus [14], 0.25 µg/mL (≈ 0.668 µM); in the experiment on Streptococcus pneumoniae [16] it was 0.25 µg/mL (≈ 0.668 µM); against Streptococcus pyogenes [17], 0.06 µg/mL (≈ 0.16 µM); against Klebsiella pneumoniae it was over 128 µg/mL. In addition, the Ratio in [2] is listed as 3.6.
Turning to `CO/N=C/c1ccc(OCC(=O)N[C@@H]2C(=O)N3C(C(=O)O)=C(Cl)CS[C@H]23)cc1`, the MIC against Streptococcus pyogenes [7] was 0.03 µg/mL (≈ 0.0704 µM); in the experiment with Haemophilus influenzae [8], 4 µg/mL (≈ 9.39 µM); against Salmonella typhi, over 128 µg/mL; in the experiment with Klebsiella aerogenes, over 128 µg/mL; with Streptococcus pneumoniae [9], 0.06 µg/mL (≈ 0.141 µM); in the experiment with Haemophilus influenzae [10], 1 µg/mL (≈ 2.35 µM). For the same molecule, the results for the MIC in the experiment with Escherichia coli, against Staphylococcus aureus [14] and against Klebsiella pneumoniae were over 128 µg/mL, 0.25 µg/mL (≈ 0.587 µM) and over 128 µg/mL, respectively.
Regarding `CC1=C(C(=O)O)N2C(=O)[C@@H](NC(=O)Cc3csc4ccccc34)[C@H]2SC1`, the MIC against Streptococcus pyogenes [7] was 0.5 µg/mL (≈ 1.29 µM); with Haemophilus influenzae [8] it was 32 µg/mL (≈ 82.4 µM); against Salmonella typhi, over 128 µg/mL; in the experiment with Klebsiella aerogenes it was over 128 µg/mL; against Streptococcus pneumoniae [9], 1 µg/mL (≈ 2.57 µM); in the experiment with Haemophilus influenzae [10] it was 1 µg/mL (≈ 2.57 µM). The values for the MIC against Escherichia coli, against Staphylococcus aureus [14] and in the experiment on Klebsiella pneumoniae were over 128 µg/mL, 1 µg/mL (≈ 2.57 µM) and over 128 µg/mL, respectively.
Take `Nc1n[nH]c(SCC(=O)N[C@@H]2C(=O)N3C(C(=O)O)=C(Cl)CS[C@H]23)n1`: the MIC with Streptococcus pyogenes [7] is 1 µg/mL (≈ 2.56 µM); in the experiment on Haemophilus influenzae [8] it was 4 µg/mL (≈ 10.2 µM); in the experiment with Salmonella typhi, 8 µg/mL (≈ 20.5 µM); against Klebsiella aerogenes, over 128 µg/mL; against Streptococcus pneumoniae [9], 2 µg/mL (≈ 5.12 µM); against Haemophilus influenzae [10] it was 2 µg/mL (≈ 5.12 µM). The MIC against Escherichia coli worked out at 16 µg/mL (≈ 40.9 µM); in the experiment with Staphylococcus aureus [14], 4 µg/mL (≈ 10.2 µM); against Klebsiella pneumoniae, 8 µg/mL (≈ 20.5 µM).
`COc1ccc(CC(=O)N[C@@H]2C(=O)N3C(C(=O)O)=C(Cl)CS[C@H]23)cc1`: the MIC is 0.125 µg/mL (≈ 0.327 µM) against Streptococcus pyogenes [7]; 1 µg/mL (≈ 2.61 µM) against Haemophilus influenzae [8]; 32 µg/mL (≈ 83.6 µM) against Salmonella typhi; over 128 µg/mL with Klebsiella aerogenes; 0.125 µg/mL (≈ 0.327 µM) in the experiment on Streptococcus pneumoniae [9]; 1 µg/mL (≈ 2.61 µM) in the experiment on Haemophilus influenzae [10]. Besides, the MIC amounted to 64 µg/mL (≈ 167 µM) against Escherichia coli, 0.5 µg/mL (≈ 1.31 µM) against Staphylococcus aureus [14] and 32 µg/mL (≈ 83.6 µM) in the experiment on Klebsiella pneumoniae.
For the molecule `C=CC1=C(C(=O)O)N2C(=O)[C@@H](NC(=O)Cc3csc4ccccc34)[C@H]2SC1`, the ED50 in the experiment with Mus musculus [4] is recorded as >16 2mg kg-1; in the experiment with Mus musculus [5], 3.54 2mg kg-1; in the experiment on Mus musculus [6] it was 8.4 2mg kg-1; with Mus musculus [11] it was 14.7 2mg kg-1; in the experiment on Mus musculus [13] it was 0.76 2mg kg-1; in the experiment on Mus musculus [15], 3.12 2mg kg-1. Also, the MIC in the experiment on Streptococcus pyogenes [7] is 0.015 µg/mL (≈ 0.0375 µM); in the experiment on Haemophilus influenzae [8], 4 µg/mL (≈ 9.99 µM); against Salmonella typhi, over 128 µg/mL; in the experiment on Klebsiella aerogenes it was over 128 µg/mL; against Streptococcus pneumoniae [9], 0.06 µg/mL (≈ 0.15 µM); in the experiment with Haemophilus influenzae [10], 4 µg/mL (≈ 9.99 µM). Besides, the MIC in the experiment on Staphylococcus aureus [12] is 0.125 µg/mL (≈ 0.312 µM); in the experiment on Escherichia coli it was over 128 µg/mL; with Staphylococcus aureus [14] it was 0.125 µg/mL (≈ 0.312 µM); in the experiment on Streptococcus pneumoniae [16], 0.03 µg/mL (≈ 0.0749 µM); against Streptococcus pyogenes [17] it was 0.03 µg/mL (≈ 0.0749 µM); in the experiment on Klebsiella pneumoniae, over 128 µg/mL. Also, the Ratio was 4.2 in experiment [1] and 4.1 in experiment [2].
As for `Nc1nc2cc(CC(=O)N[C@@H]3C(=O)N4C(C(=O)O)=C(Cl)CS[C@H]34)ccc2s1`, the ED50 is over 10 mg/kg in the experiment on Mus musculus [4]; 0.9 mg/kg in the experiment on Mus musculus [5]; 2.3 mg/kg in the experiment on Mus musculus [6]; 10 mg/kg with Mus musculus [11]; 3.54 mg/kg with Mus musculus [13]; over 10 mg/kg with Mus musculus [15]. The MIC was 0.06 µg/mL (≈ 0.141 µM) in the experiment with Streptococcus pyogenes [7]; 0.5 µg/mL (≈ 1.18 µM) in the experiment on Haemophilus influenzae [8]; 64 µg/mL (≈ 151 µM) in the experiment with Salmonella typhi; over 128 µg/mL against Klebsiella aerogenes; 0.06 µg/mL (≈ 0.141 µM) against Streptococcus pneumoniae [9]; 0.5 µg/mL (≈ 1.18 µM) against Haemophilus influenzae [10]. Also, the MIC against Staphylococcus aureus [12] was 0.25 µg/mL (≈ 0.588 µM); in the experiment on Escherichia coli it was 64 µg/mL (≈ 151 µM); with Staphylococcus aureus [14], 0.25 µg/mL (≈ 0.588 µM); in the experiment with Streptococcus pneumoniae [16], 0.06 µg/mL (≈ 0.141 µM); in the experiment with Streptococcus pyogenes [17], 0.03 µg/mL (≈ 0.0706 µM); in the experiment on Klebsiella pneumoniae, 64 µg/mL (≈ 151 µM). Moreover, the Ratio in [1] came out at 11.

One may read the ED50 as the dose at which the effect has come halfway, by size or by number of responders.
